Experimental data reported in ChEMBL document CHEMBL1145034.

Legend:
[1] = biological target: Estrogen receptor beta (Homo sapiens) (UniProt Q92731); experiment: Binding of […] to human estrogen receptor beta ligand binding domain expressed in Escherichia coli
Summary of the method: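 Competitive binding against [3H]E2 using lysates of E. coli expressing human ERβ LBD (M214–Q530); incubated overnight at 0–2 °C. Result given as RBA versus E2 (E2 = 100); mean of 3 experiments, each in duplicate.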

Rattus norvegicus = organism: Rattus norvegicus; experiment: Hydrolytic activity against esterase with hepatic microsomes relative to E16-1,2; details: Liver
[2] = biological target: T1, Estrogen receptor (Mus musculus) (UniProt O08537+P19785); experiment: Vaginal activity relative to estradiol (E2); assay type: functional
Summary of the method: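 Female CD-1 mice ovariectomized; 1 week later, compound instilled intravaginally in 10 μL sesame oil. Vaginal reductase induction measured and compared with 50 pg E2. n = 5–6 per group, at least two separate occasions.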

[3] = biological target: T2, Estrogen receptor (Rattus norvegicus) (UniProt P06211+Q62986); experiment: In vivo uterotropic activity at 100 ug subcutaneous dose in immature rats as ng estradiol dose for equivalent effect; assay type: functional, organism-based
Summary of the method: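 Immature (22-day) female Sprague–Dawley rats given daily subcutaneous injections in 0.1 mL sesame oil for 3 days, 100 μg total dose; controls received oil. Uteri removed, blotted and weighed on day 4. Compared with 5 ng E2 run concurrently; n = 5, usually 2 separate experiments.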

[4] = biological target: T2, Estrogen receptor (Rattus norvegicus); experiment: Uterotropic activity relative to estradiol (E2); assay type: functional, tissue-based; details: Uterus
Summary of the method: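 Immature female Sprague–Dawley rats, 22 days old, injected subcutaneously once a day for 3 days with test steroid in 0.1 mL sesame oil, 100 µg total dose; sesame oil controls; 5 ng E2 total run concurrently as reference. Uteri removed on day 4, blotted and weighed. n = 5, usually 2 separate experiments; activity expressed relative to E2.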

[5] = biological target: T1, Estrogen receptor (Mus musculus); experiment: In vivo vaginal activity in ovariectomised mice at 50 ng vaginal dose as pg estradiol dose for equivalent effect

T1 sequence (O08537 whole entry, looked up): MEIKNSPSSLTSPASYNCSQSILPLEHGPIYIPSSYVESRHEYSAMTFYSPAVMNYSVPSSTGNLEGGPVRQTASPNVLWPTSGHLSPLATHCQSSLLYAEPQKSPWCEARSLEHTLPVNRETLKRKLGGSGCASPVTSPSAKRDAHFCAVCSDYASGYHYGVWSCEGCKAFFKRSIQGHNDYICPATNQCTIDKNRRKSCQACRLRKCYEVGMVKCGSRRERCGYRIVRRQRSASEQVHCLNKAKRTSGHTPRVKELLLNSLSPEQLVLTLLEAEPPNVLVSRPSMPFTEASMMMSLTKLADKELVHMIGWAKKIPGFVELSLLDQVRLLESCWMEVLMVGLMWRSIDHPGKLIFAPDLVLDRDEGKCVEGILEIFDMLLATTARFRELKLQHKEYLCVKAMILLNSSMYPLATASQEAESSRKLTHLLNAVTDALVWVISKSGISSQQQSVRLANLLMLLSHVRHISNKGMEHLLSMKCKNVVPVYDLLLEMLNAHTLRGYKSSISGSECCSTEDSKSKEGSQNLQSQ
T1 sequence (P19785 whole entry, looked up): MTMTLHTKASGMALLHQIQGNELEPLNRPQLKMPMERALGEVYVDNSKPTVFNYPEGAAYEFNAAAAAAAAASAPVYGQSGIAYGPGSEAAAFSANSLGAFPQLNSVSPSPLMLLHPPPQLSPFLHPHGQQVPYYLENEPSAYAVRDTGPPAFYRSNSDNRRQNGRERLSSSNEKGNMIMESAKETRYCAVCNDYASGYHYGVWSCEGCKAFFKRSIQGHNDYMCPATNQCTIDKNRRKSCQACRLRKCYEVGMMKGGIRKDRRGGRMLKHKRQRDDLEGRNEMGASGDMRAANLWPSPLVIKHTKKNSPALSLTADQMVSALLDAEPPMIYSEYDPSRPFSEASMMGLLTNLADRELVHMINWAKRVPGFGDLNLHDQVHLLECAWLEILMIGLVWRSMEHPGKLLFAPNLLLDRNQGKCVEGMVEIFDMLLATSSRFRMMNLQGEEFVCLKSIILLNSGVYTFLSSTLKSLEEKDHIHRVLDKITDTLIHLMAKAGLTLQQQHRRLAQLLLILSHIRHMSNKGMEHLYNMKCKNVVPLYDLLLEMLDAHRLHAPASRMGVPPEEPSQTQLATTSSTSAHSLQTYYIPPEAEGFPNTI
Sequence of Estrogen receptor beta (Homo sapiens) (Q92731 whole entry, the tested form may be a part): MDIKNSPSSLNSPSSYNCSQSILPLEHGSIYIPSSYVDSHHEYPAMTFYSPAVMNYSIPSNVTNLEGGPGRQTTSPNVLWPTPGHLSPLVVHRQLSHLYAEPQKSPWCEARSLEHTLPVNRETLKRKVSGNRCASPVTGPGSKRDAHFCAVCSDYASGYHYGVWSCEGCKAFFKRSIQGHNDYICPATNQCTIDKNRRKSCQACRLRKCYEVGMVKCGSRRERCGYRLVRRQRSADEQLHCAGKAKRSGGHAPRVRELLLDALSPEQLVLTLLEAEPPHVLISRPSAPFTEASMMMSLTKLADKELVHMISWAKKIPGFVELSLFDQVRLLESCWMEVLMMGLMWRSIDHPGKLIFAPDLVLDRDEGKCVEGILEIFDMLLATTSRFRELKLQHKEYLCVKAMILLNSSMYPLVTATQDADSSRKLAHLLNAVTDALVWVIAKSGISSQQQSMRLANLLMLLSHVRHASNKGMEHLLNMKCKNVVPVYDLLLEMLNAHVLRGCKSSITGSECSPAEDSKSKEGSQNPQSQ

SMILES: CCOC(=O)[C@@H]1C[C@H]2[C@@H]3CCc4cc(O)ccc4[C@H]3CC[C@]2(C)[C@H]1O
- Activity [1]: 0.3
- RHA (Rattus norvegicus): 100%

SMILES: COC(=O)C[C@H]1C[C@]2(C)[C@@H](O)CC[C@H]2[C@@H]2CCc3cc(O)ccc3[C@@H]12
- Vaginal activity [2]: 0.42
- Uterotropic activity [3]: 6.5
- Uterotropic activity [4]: 0.07
- RHA (Rattus norvegicus): 106%
- Vaginal activity [5]: 21

SMILES: CCOC(=O)C[C@H]1Cc2cc(O)ccc2[C@H]2CC[C@]3(C)[C@@H](O)CC[C@H]3[C@H]12
- RHA (Rattus norvegicus): 0%

SMILES: CCOC(=O)CC[C@H]1C[C@H](O)[C@@]2(C)CC[C@@H]3c4ccc(O)cc4CC[C@H]3[C@H]12
- RHA (Rattus norvegicus): 674%

SMILES: CCCCOC(=O)[C@@H]1Cc2cc(O)ccc2[C@H]2CC[C@]3(C)[C@@H](O)CC[C@H]3[C@@H]21
- RHA (Rattus norvegicus): 0%

SMILES: CC(C)OC(=O)[C@H]1C[C@H](O)[C@@]2(C)CC[C@@H]3c4ccc(O)cc4CC[C@H]3[C@H]12
- RHA (Rattus norvegicus): 0.4%

SMILES: CCCCOC(=O)[C@H]1C[C@H](O)[C@@]2(C)CC[C@@H]3c4ccc(O)cc4CC[C@H]3[C@H]12
- RHA (Rattus norvegicus): 7%

SMILES: CCCOC(=O)[C@H]1C[C@H](O)[C@@]2(C)CC[C@@H]3c4ccc(O)cc4CC[C@H]3[C@H]12
- RHA (Rattus norvegicus): 7.8%

SMILES: CCOC(=O)C[C@@H]1Cc2cc(O)ccc2[C@H]2CC[C@]3(C)[C@@H](O)CC[C@H]3[C@H]12
- RHA (Rattus norvegicus): 70%

SMILES: CCOC(=O)C[C@H]1C[C@H](O)[C@@]2(C)CC[C@@H]3c4ccc(O)cc4CC[C@H]3[C@H]12
- RHA (Rattus norvegicus): 71%

SMILES: C[C@]12CC[C@@H]3c4ccc(O)cc4CC[C@H]3[C@@H]1C[C@@H](C(=O)OCCF)[C@@H]2O
- Vaginal activity [2]: 0.42
- Uterotropic activity [3]: 2
- Uterotropic activity [4]: 0.02
- Vaginal activity [5]: 21

SMILES: COC(=O)CC[C@H]1C[C@H](O)[C@@]2(C)CC[C@@H]3c4ccc(O)cc4CC[C@H]3[C@H]12
- RHA (Rattus norvegicus): 248%

SMILES: COC(=O)CC[C@H]1C[C@]2(C)[C@@H](O)CC[C@H]2[C@@H]2CCc3cc(O)ccc3[C@@H]12
- RHA (Rattus norvegicus): 64%

SMILES: C[C@]12CC[C@@H]3c4ccc(O)cc4C[C@@H](C(=O)OCCF)[C@H]3[C@@H]1CC[C@@H]2O
- RHA (Rattus norvegicus): 0%

SMILES: COC(=O)[C@@H]1Cc2cc(O)ccc2[C@H]2CC[C@]3(C)[C@@H](O)CC[C@H]3[C@@H]21
- Vaginal activity [2]: 1
- Uterotropic activity [3]: 10.5
- Uterotropic activity [4]: 0.11
- RHA (Rattus norvegicus): 0%
- Vaginal activity [5]: 50

SMILES: CCOC(=O)CC[C@H]1C[C@]2(C)[C@@H](O)CC[C@H]2[C@@H]2CCc3cc(O)ccc3[C@@H]12
- Activity [1]: 64
- RHA (Rattus norvegicus): 542%

SMILES: CCCOC(=O)[C@@H]1Cc2cc(O)ccc2[C@H]2CC[C@]3(C)[C@@H](O)CC[C@H]3[C@@H]21
- RHA (Rattus norvegicus): 0%

SMILES: COC(=O)[C@H]1CC(O)[C@@]2(C)CC[C@@H]3c4ccc(O)cc4CC[C@H]3[C@H]12 (stereo partly specified)
- Vaginal activity [2]: 0.38
- Uterotropic activity [3]: 0
- RHA (Rattus norvegicus): 1.7%
- Vaginal activity [5]: 19

SMILES: COC(=O)C[C@@H]1Cc2cc(O)ccc2[C@H]2CC[C@]3(C)[C@@H](O)CC[C@H]3[C@H]12
- RHA (Rattus norvegicus): 30%

SMILES: COC(=O)C[C@H]1C[C@H](O)[C@@]2(C)CC[C@@H]3c4ccc(O)cc4CC[C@H]3[C@H]12
- RHA (Rattus norvegicus): 31%

SMILES: CCOC(=O)[C@H]1C[C@H](O)[C@@]2(C)CC[C@@H]3c4ccc(O)cc4CC[C@H]3[C@H]12
- Activity [1]: 7
- Vaginal activity [2]: 0.42
- Uterotropic activity [3]: 0
- RHA (Rattus norvegicus): 2.3%
- Vaginal activity [5]: 21

SMILES: C[C@]12CC[C@@H]3c4ccc(O)cc4CC[C@H]3[C@@H]1CC[C@@H]2O
- Activity [1]: 100

SMILES: CCOC(=O)[C@@H]1Cc2cc(O)ccc2[C@H]2CC[C@]3(C)[C@@H](O)CC[C@H]3[C@@H]21
- Activity [1]: 9
- Vaginal activity [2]: 0.44
- Uterotropic activity [3]: 4
- Uterotropic activity [4]: 0.04
- RHA (Rattus norvegicus): 0%
- Vaginal activity [5]: 22

SMILES: C[C@]12CC[C@@H]3c4ccc(O)cc4CC[C@H]3[C@@H]1[C@@H](C(=O)OCCF)C[C@@H]2O
- RHA (Rattus norvegicus): 4.5%

SMILES: CCOC(=O)C[C@H]1C[C@]2(C)[C@@H](O)CC[C@H]2[C@@H]2CCc3cc(O)ccc3[C@@H]12
- Activity [1]: 70
- RHA (Rattus norvegicus): 152%
